Runt-SMMHC FRET – blocks binding of human RUNX1 Runt domain to CBFb-SMMHC | Q01196+Q13951 | Cerulean-Runt/Venus-CBFb-SMMHC FRET ratio 530/480, 1 h | inhibition, % at 20 µM | 0.74% of 220,000 active;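 active means mean inhibition across duplicate retests at 20 µM reaching about 50%, limit read from the data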;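 further: 0% = DMSO wells and 100% = wells with excess untagged CBFb-SMMHC; inhibitors lower the FRET ratio by blocking Runt binding to CBFb-SMMHC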
RanGTP-Imp inh – disruptors of Ran-importin-beta complex formation – biochemical, FRET, CFP-Ran, YFP-importin-beta, homogeneous, primary screen; inhibition, % (test concentration not listed); 1.1% of 300,000 active; cell-free CFP-Ran/YFP-importin-beta FRET ratio;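 active means more than half of the replicate wells show a fall in the fluorescence ratio signal beyond about 16%, limit read from the data, passing the limit was not always enough; inconclusive means exactly half of the replicate wells pass the set limit; inactive means fewer than half of replicates pass the limit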;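 further: 0% = DMSO wells and 100% = Ran loaded with GDP instead of GTP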
Hck Nef HTS – blocks Nef-activated human Hck kinase; P08631; Recombinant Hck-YEEI plus Nef, Z-Lyte FRET kinase assay; inhibition, % at 20 µM; 0.68% of 220,000 active; AID 463187;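 active means Hck-Nef kinase inhibition above about 50%, limit read from the data; inactive means inhibition below that limit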;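 further: 0% = DMSO with Hck plus Nef and 100% = Hck alone without Nef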
Target sequence (P08631 whole entry, looked up): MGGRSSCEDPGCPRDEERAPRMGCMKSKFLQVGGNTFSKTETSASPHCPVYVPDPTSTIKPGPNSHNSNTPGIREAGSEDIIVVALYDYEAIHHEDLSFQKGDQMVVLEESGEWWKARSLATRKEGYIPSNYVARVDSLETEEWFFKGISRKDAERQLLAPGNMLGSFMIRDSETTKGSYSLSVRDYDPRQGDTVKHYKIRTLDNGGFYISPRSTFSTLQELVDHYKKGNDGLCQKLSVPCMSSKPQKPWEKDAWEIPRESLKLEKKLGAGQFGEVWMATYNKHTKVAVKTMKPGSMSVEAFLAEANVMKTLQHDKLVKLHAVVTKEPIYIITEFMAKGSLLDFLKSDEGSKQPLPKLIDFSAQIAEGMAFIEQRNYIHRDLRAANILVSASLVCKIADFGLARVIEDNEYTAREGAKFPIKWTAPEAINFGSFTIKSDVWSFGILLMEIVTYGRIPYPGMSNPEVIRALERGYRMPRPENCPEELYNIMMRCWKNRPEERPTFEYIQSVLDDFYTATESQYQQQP
Runt-CBFb FRET – blocks binding of human RUNX1 Runt domain to CBFb; Q01196+Q13951; inhibition, % at 20 µM; Cerulean-Runt/Venus-CBFb FRET ratio 530/480, 1 h; 0.46% of 220,000 active;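 active means inhibition over about 50% at 20 µM in the single-dose screen, limit read from the data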;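 further: 0% = DMSO wells and 100% = excess unlabeled CBFb competitor control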
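test system = Cerulean-Runt domain fusion protein, energy donor | probe or stimulus = Venus-CBFb binding partner, 100 nM | incubation = two 1 h room-temperature incubations shielded from light | detection = fluorescence energy transfer, 422 nm excitation, 530/480 nm emission | measure = loss of energy transfer signal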
Runt-CBFb TRFRET – Runt-CBFb binding inhibition; TR-FRET RUNX1 Runt domain-CBFb binding; 20% of 480 active; shares compounds with Runt-CBFb FRET; inhibition, % at 20 µM; in the data active means inhibition above about 40%
YIC counter – counter-screen: alters YIC FRET probe signal; 40% of 1,000 active; shares compounds with RanGTP-Imp inh; Purified YIC probe, intramolecular FRET ratio YFP/CFP; IC50, µM;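 active means fitted half-maximal inhibitory concentration no more than tenfold above the top dose tested; inconclusive means flat fit with 30 to 70% activity, or poor fit; inactive means half-maximal concentration beyond tenfold above the top dose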
Hck-Nef confirm – Hck-Nef kinase inhibition, confirmation; shares compounds with Hck Nef HTS; Recombinant Hck-YEEI:Nef, Z-Lyte FRET kinase assay; calls only at 10 µM; 28% of 1,300 active; AID 463188;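 active means average inhibition of at least 50%, with Z-scores no higher than 3 in both the phospho-tyrosine peptide and fluorescence counterscreens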
Starred values were filed as active, the others as inactive; ? = inconclusive; · = not tested or not shown; + = active, no number. Rows were chosen to be rich in hits. Some 1.8% of all compounds tested hit in one or more screens of this group.

SMILES	Runt-SMMHC FRET	RanGTP-Imp inh	Hck Nef HTS	Runt-CBFb FRET	others
COC(=O)c1ccc(CN2CCSC2=N)cc1	·	3.1	·	·
C=CCn1c(O)c(/C=C/C=Nc2ccccc2)c(=O)[nH]c1=O	77.4*	28.8*	4.3	39.4
CC(C)n1c(O)c(C2c3cc(Cl)ccc3Oc3[nH]c(=O)n(C(C)C)c(=O)c32)c(=O)[nH]c1=O (stereo not drawn)	74.8*	21.7*	13.4	59.7*	Runt-CBFb TRFRET=31.6;YIC counter=>50
Cc1ccc(N/N=C/c2c(O)n(-c3ccccc3)c(=O)[nH]c2=O)cc1	1.6	1.1	31.4	1.8
O=C1NC(=O)C2(Cc3ccccc3N3CCCC32)C(=O)N1c1ccc(Cl)cc1 (stereo not drawn)	8.3	·	-10.3	7.0
O=C1NC(=S)NC(=O)C1=Cc1cccn1-c1ccc(O)cc1	41.9	3.8	48.1	57.3*	Runt-CBFb TRFRET=90.3*
CC(C)OC(=O)c1c(N)n(CC2CCCO2)c2nc3ccccc3nc12 (stereo not drawn)	92.0*	23.6*	30.7	71.8*	YIC counter=19.9*
Oc1cc2c(cc1O)[C@H]1c3ccccc3CN[C@@H]1CC2	55.5*	0.8	·	35.2
COc1cccc(N2C(=O)NC(=O)/C(=C/c3ccc4c(c3)Cc3ccccc3-4)C2=O)c1	-3.3	-2.9	115.5*	·
CC(C)CCn1c(N)c(C(=O)OCC2CCCO2)c2nc3ccccc3nc21 (stereo not drawn)	82.1*	?	32.4	38.2
COc1ccc(CC(C)NCCC(c2ccccc2)c2ccccc2)cc1 (stereo not drawn)	·	-0.8	·	·
C=CCN1CCc2cccc3c2[C@H]1Cc1ccc(O)c(O)c1-3	·	18.7*	·	·	YIC counter=>50
O=P(NS(=O)(=O)c1ccc(Cl)cc1)(Oc1ccccc1)Oc1ccccc1	-6.2	?	8.4	-2.5
Cc1cc(C=C(C#N)C#N)ccc1N1CCCC1	-63.0	31.1*	21.2	-32.1	YIC counter=>26
COCC(C)OC(=O)c1c(N)n(Cc2ccco2)c2nc3ccccc3nc12 (stereo not drawn)	74.3	10.1	31.9	·
Cc1cc(C)c2c(ccc3cccc[n+]32)c1	·	0.4	·	·
COC(=O)C1=C(c2cc3ccccc3s2)C[C@@H]2CC[C@H]1N2C(=O)NCCS(C)=O (stereo partly drawn)	·	-4.2	·	·
COC(=O)N(c1ccccc1)P(=O)(Oc1ccccc1)Oc1ccccc1	·	3.1	·	·
OC1/C(=C/c2ccc(Cl)cc2Cl)N2CCC1CC2 (stereo not drawn)	-4.4	1.5	3.3	-0.5
COCCCNC(=O)c1c(NC(=O)c2ccccc2)n(Cc2ccccc2)c2nc3ccccc3nc12	·	?	4.6	·
O=C(Nc1cccc(OC(=O)N2CCCCC2)c1)N1CCCCC1	-0.8	21.1*	1.7	0.5	YIC counter=>50
COc1cc(CN=Cc2c(O)n(C(C)(C)C)c(=O)[nH]c2=O)cc(OC)c1	2.6	0.4	14.5	1.5
CCCCn1c(=O)c(C(=O)NCc2ccccc2OC)c(O)c2ccccc21	·	-4.1	·	·
Cc1ccc(/C=C2/Sc3ccc(C(=O)N4CCC5(CC4)OCCO5)cc3NC2=O)cc1	·	-3.6	·	·
CCCCNC(=O)c1c(N)n(Cc2ccc3c(c2)OCO3)c2nc3ccccc3nc12	36.8	32.3*	13.5	10.1	YIC counter=3.12*
SMILES	Runt-SMMHC FRET	RanGTP-Imp inh	Hck Nef HTS	Runt-CBFb FRET	others
CCCCn1c(N)c(C(=O)OCCOC)c2nc3ccccc3nc21	106.8*	?	66.4*	61.8*	Runt-CBFb TRFRET=27.1
CCC[N+]12CCC(CC1)C(=C(c1ccccc1)c1ccccc1)C2	-0.8	-0.7	-0.7	52.4*	Runt-CBFb TRFRET=-282.7
CCCc1cc(=O)oc2cc(OCC(=O)N3CCC(C(=O)O)(c4ccccc4)CC3)ccc12	·	4.1	·	·
CCN1C[C@]2(CO)CC[C@H](OC)[C@@]34C5C[C@H]6[C@H](OC)C5[C@](O)(C[C@H]6OC)[C@@](O)(C(OC)C23)[C@@H]14 (stereo partly drawn)	·	2.8	·	·
CC[n+]1c(/C=C/N(C)c2ccccc2)sc2ccc(Cl)cc21	42.7	?	0.9	55.3*	Runt-CBFb TRFRET=8.7
O=C1NC(=O)N(c2ccccc2)C(=O)/C1=C/c1coc2ccc(O)cc2c1=O	-13.8	-0.3	86.5*	4.9	Hck-Nef confirm=+
COCCOC(=O)c1c(N)n(Cc2ccccc2)c2nc3ccccc3nc12	107.8*	18.6*	33.7	50.7*	Runt-CBFb TRFRET=1.3;YIC counter=46.5*
O=C(Nc1cccc(OC(=O)N2CCOCC2)c1)N1CCOCC1	0.2	-1.7	2.4	1.1
CCN1/C(=C\C=C\C2=[N+](CC)c3ccccc3C2(C)C)C(C)(C)c2ccccc21	18.3	26.8*	3.4	7.6	YIC counter=29.8*
O=C1NC(=S)NC(=O)C1=Cc1ccc2c(c1)CCN2CCCCl	12.0	-1.6	79.0*	12.3	Hck-Nef confirm=+
CC(=Nc1ccc(F)cc1)c1c(O)n(C)c(=O)[nH]c1=O	·	0.7	·	·
O=C1NC(=O)N(c2ccc(Cl)cc2)C(=O)/C1=C/c1coc2ccc(O)cc2c1=O	-13.6	4.7	74.7*	6.2	Hck-Nef confirm=+
Cn1c(O)c(C(=Nc2ccc(F)cc2)c2ccccc2Cl)c(=O)n(C)c1=O	3.0	-0.4	4.6	-1.9
Cc1cc(OC(C)C(=O)NCC(O)c2ccccc2)c2c3c(c(=O)oc2c1)CCCC3 (stereo not drawn)	·	-4.0	·	·
O=C1NC(=S)N(Cc2ccco2)C(=O)/C1=C\c1cccs1	25.4	·	97.5*	42.1
O=C(NCCN1CCOCC1)c1ccc(Cl)nc1	2.4	-1.2	8.4	-0.5
CN1C(=O)/C(=C/c2cccn2-c2ccc3ccccc3c2)C(=O)NC1=S	10.8	0.1	22.3	22.6
CC(=O)N1CN2CN(C(C)=O)CC(C(=O)c3ccc([N+](=O)[O-])cc3)(C2)C1	1.7	0.9	20.8	-1.9
Nc1c(C(=O)OC2CCCCC2)c2nc3ccccc3nc2n1CC1CCCO1 (stereo not drawn)	106.5*	23.1*	30.5	54.3*	Runt-CBFb TRFRET=37.7;YIC counter=27.4*
CN1CC2=CC(O)CC3Oc4c(O)ccc(c4[C@]23C)C1 (stereo partly drawn)	·	25.5*	·	·	YIC counter=>50
CCOC(=O)c1c(N)n(Cc2ccco2)c2nc3ccccc3nc12	70.5*	·	35.2	48.2
CCOC(=O)CCCCCNC(=O)c1c(O)[nH]c(=O)[nH]c1=O	·	0.5	·	·
CC(=O)N1CN2CN(C(C)=O)CC(C(=O)c3ccccc3)(C2)C1	2.0	20.7*	4.2	-0.8	YIC counter=>50
CC(=O)c1c(O)n(-c2cccc(Cl)c2)c(=O)[nH]c1=O (tested in a mixture with another compound)	-0.9	3.4	9.0	1.7

From PubChem
